Assay results taken from ChEMBL document CHEMBL1275590, “Novel arylimidamides for treatment of visceral leishmaniasis” (Antimicrob Agents Chemother, 2010).

Experiments:
[1] = Tmax in Swiss Webster mouse at 1 mg/kg, iv by HPLC-MS/MS analysis; type: ADME, organism-based; design: dose 1 mg/kg, route intravenous; conditions: in vivo
Method in brief: (§1)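 Male Swiss Webster mice (n = 3 per time point), single dose by oral gavage (sterile water solution) or tail-vein bolus i.v. (water diluted 1:1 with 2× saline, over ~10–20 s); dose volume 5 ml/kg. Terminal blood sampled from 5 min to 72 h postdose; plasma quantified by HPLC-MS/MS (positive-ion SRM). Noncompartmental analysis gave Cmax, Tmax, AUC0-∞, CL, Vss; bioavailability from p.o. versus i.v. exposure.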

Mus musculus [2] = test: AUC (0 to infinity) in Swiss Webster mouse at 131 mg/kg, po by HPLC-MS/MS analysis; type: ADME, organism-based, Plasma; design: dose 131 mg/kg, route oral, time infinity; conditions: in vivo
Method in brief: (§2)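 Male Swiss Webster mice, n = 3 per time point. For i.v., the compound was dissolved in sterile water, diluted 1:1 with 2× saline, and given as a tail-vein bolus over ~10–20 s. For p.o., it was given by gavage in sterile water. Dose volume was 5 ml/kg. Terminal plasma was taken from 5 min to 72 h and measured by HPLC-MS/MS (calibration 2.5–10,000 nM). Parameters came from noncompartmental analysis.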

Mus musculus [3] = test: Renal toxicity in BALB/c mouse assessed as phosphorus level in serum at 10 mg/kg/day, iv administered for five days ((Rvb= 6.1 mg/dl); type: organism-based; design: route intravenous; conditions: in vivo
Method in brief: (§3)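 Female BALB/c mice (n = 5 per dose), dosed once daily for 5 consecutive days p.o. (20 ml/kg) or i.v. (10 ml/kg) with compound in sterile water, prepared fresh daily under yellow light. Vehicle controls n = 5 per route. Clinical observations, body weights, serum chemistry and hematology on day 6 before necropsy; histopathology of formalin-fixed tissues. Chemistry analysed by one-way ANOVA with Dunnett's posttest.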

Mus musculus [4] = test: Volume of distribution in Swiss Webster mouse at 131 mg/kg, po by HPLC-MS/MS analysis; type: ADME, organism-based; design: dose 131 mg/kg, route oral; conditions: in vivo
Method in brief: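 Male Swiss Webster mice (n = 3 per time point) got a single oral gavage dose in sterile water, 5 ml/kg. The 5 mM formulation was a clear solution; the 20 and 40 mM formulations were gelatinous. Terminal blood was collected from 5 min to 72 h postdose, and plasma was analysed by HPLC-MS/MS. Volume of distribution came from noncompartmental analysis.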

[5] = Half life in Swiss Webster mouse at 66 mg/kg, po by HPLC-MS/MS analysis; type: ADME, organism-based; design: dose 66 mg/kg, route oral; conditions: in vivo; method in brief: as §2
Mus musculus [6] = test: Hepatotoxicity in BALB/c mouse assessed as AST level in serum at 10 mg/kg/day, iv administered for five days (Rvb= 65 U/L); type: toxicity, organism-based; design: route intravenous; conditions: in vivo
Mus musculus [7] = test: Toxicity in BALB/c mouse assessed as gastric inflammation at 150 mg/kg/day, po; type: organism-based, Stomach; design: route oral; conditions: in vivo
Mus musculus [8] = test: Toxicity in BALB/c mouse assessed as decrease in liver weight at 150 mg/kg/day, po administered for five days; type: organism-based; design: route oral; conditions: in vivo; method in brief: as §3
[9] = Half life in Swiss Webster mouse at 131 mg/kg, po by HPLC-MS/MS analysis; type: ADME, organism-based; design: dose 131 mg/kg, route oral; conditions: in vivo; method in brief: as §2
Mus musculus [10] = test: Toxicity in BALB/c mouse assessed as occurrence of tremor at 30 mg/kg, iv; type: organism-based; design: dose 30 mg/kg, route intravenous; conditions: in vivo
Method in brief: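 Single-dose escalation: female BALB/c mice (n = 1 per dose level) given one i.v. dose in sterile water (10 ml/kg), 5–50 mg/kg, observed for 2 days.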

Mus musculus [11] = test: Hepatotoxicity in BALB/c mouse assessed as ALT level in serum at 150 mg/kg/day, po administered for five days (Rvb= 36 U/L); type: toxicity, organism-based; design: route oral; conditions: in vivo
[12] = AUC (0 to infinity) in Swiss Webster mouse at 5 mg/kg, iv by HPLC-MS/MS analysis; type: ADME, organism-based; design: time infinity, dose 5 mg/kg, route intravenous; conditions: plasma; method in brief: as §2
Mus musculus [13] = test: Renal toxicity in BALB/c mouse assessed as blood urea nitrogen level in serum at 150 mg/kg/day, po administered for five days (Rvb= 29 mg/dl); type: organism-based; design: route oral; conditions: in vivo; method in brief: as §3
[14] = Drug level in Swiss Webster mouse kidney at 70 mg/kg, po after 2 hrs by HPLC/UV analysis; conditions: read-out: Drug uptake
[15] = Half life in Swiss Webster mouse at 5 mg/kg, iv by HPLC-MS/MS analysis; type: ADME, organism-based; design: dose 5 mg/kg, route intravenous; conditions: in vivo; method in brief: as §2
[16] = Induction of mutagenicity in Salmonella serovar Typhimurium TA 98 assessed as number of revertant colonies at 1 ug by Ames assay in presence of Aroclor 1254-induced rat liver S9 metabolic activation system; type: toxicity, subcellular, Salmonella enterica subsp. enterica serovar Typhimurium
Method in brief: (§4)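 Ames plate incorporation with S. Typhimurium TA98 and TA100, with or without Aroclor 1254-induced rat liver S9 (10% vol/vol). Compound was dissolved in sterile water and serially diluted to 1–500 μg/plate. Positive controls were 2-nitrofluorene and sodium azide without S9, and 2-aminoanthracene with S9; sterile water and DMSO served as vehicles. Revertant colonies and background lawn were scored. A mutagen was defined as a mean revertant count at least 2-fold over solvent control. Single experiment.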

Leishmania donovani [17] = test: Antileishmanial activity against Leishmania donovani promastigotes in BALB/c mouse assessed as inhibition of liver parasitemia at 100 mg/kg/day, po administered for five days; type: functional; design: scale not given: the % may be the effect or the level left
Method in brief: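 Murine VL model in L. donovani-infected mice. Compounds were dissolved in water and given i.p. or p.o. once daily for 5 days (4 days for one i.p. regimen). Liver parasitemia was compared with untreated controls by unpaired Student's t test, P ≤ 0.05.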

Leishmania donovani [18] = test: Antileishmanial activity against Leishmania donovani WR378 infected in golden Syrian hamster assessed as reduction in liver parasitemia at 100 mg/kg/day, po administered for five days; type: functional; conditions: 120 h
Method in brief: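 11-day golden hamster VL model adapted from an 8-day method, using L. donovani WR378 metacyclic promastigotes. Dosing was oral, once daily for 5 days. Animals were euthanized on day 11 post-infection. Liver, spleen and femoral bone marrow (flushed with Schneider's medium) were harvested.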

[19] = Induction of mutagenicity in Salmonella serovar Typhimurium TA 98 assessed as number of revertant colonies at 10 ug by Ames assay; type: toxicity, Salmonella enterica subsp. enterica serovar Typhimurium; conditions: in vivo; method in brief: as §4
[20] = Induction of mutagenicity in Salmonella serovar Typhimurium TA 98 assessed as number of revertant colonies at 50 ug by Ames assay; type: toxicity, Salmonella enterica subsp. enterica serovar Typhimurium
Method in brief: (§5)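 Plate incorporation test, S. Typhimurium TA98 (and TA100), with or without Aroclor 1254-induced rat liver S9 (10% vol/vol). Compound dissolved in sterile water, serially diluted to 1–1,000 or 1–500 μg/plate. Positive controls: 2-nitrofluorene and sodium azide without S9, 2-aminoanthracene with S9; water and DMSO vehicle controls. Revertant colonies and background lawn scored; mutagen if mean revertants ≥2-fold solvent control. Single experiment.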

[21] = Induction of mutagenicity in Salmonella serovar Typhimurium TA 98 assessed as number of revertant colonies at 5 ug by Ames assay; type: toxicity, Salmonella enterica subsp. enterica serovar Typhimurium; conditions: in vivo; method in brief: as §4
[22] = Tmax in Swiss Webster mouse at 70 mg/kg, po by HPLC-MS/MS analysis; type: ADME, organism-based; design: dose 70 mg/kg, route oral; conditions: in vivo; method in brief: as §1
[23] = Induction of mutagenicity in Salmonella serovar Typhimurium TA 100 assessed as number of revertant colonies at 5 ug by Ames assay; type: toxicity, Salmonella enterica subsp. enterica serovar Typhimurium; conditions: in vivo
Method in brief: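 Plate incorporation method with TA100, with and without Aroclor 1254-induced rat liver S9 (10% vol/vol). Compound dissolved in sterile water, serially diluted; plates scored for revertant count and background lawn versus controls. Mutagen if mean revertants at least 2-fold over mean solvent control. Positive controls: 2-nitrofluorene and sodium azide without S9, 2-aminoanthracene with S9; water and DMSO vehicles.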

[24] = Induction of mutagenicity in Salmonella serovar Typhimurium TA 98 assessed as number of revertant colonies at 500 ug by Ames assay; type: toxicity, Salmonella enterica subsp. enterica serovar Typhimurium; method in brief: as §5

Question: Which results are given for `CCOc1cc(NC(=N)c2ccccn2)ccc1-c1ccc(-c2ccc(NC(=N)c3ccccn3)cc2OCC)o1`?
Answer: Tmax [1]: 5 min; AUC (Mus musculus [2]): 30 µM·h; Activity (Mus musculus [3]): 8.1 mg/dL; Vd (Mus musculus [4]): 76 L/kg; half-life [5]: 30 h; Activity (Mus musculus [6]): 80 U/L; Activity (Mus musculus [7]): Toxic; Activity (Mus musculus [8]): Toxic; half-life [9]: 32 h; Activity (Mus musculus [10]): Toxic; Activity (Mus musculus [11]): 220 U/L

Question: Which results are given for `CC(C)Oc1cc(NC(=N)c2ccccn2)ccc1-c1ccc(-c2ccc(NC(=N)c3ccccn3)cc2OC(C)C)o1`?
Answer: AUC(0-inf) [12]: 9.53 µM·h; Activity (Mus musculus [13]): 29 U/L; concentration at 2 h [14]: 30.3 µM; half-life [15]: 24 h; Activity [16]: 43; Activity (Leishmania donovani [17]): 71%; inhibition in vivo at 100 mg/kg/day (Leishmania donovani [18]): 89%; Activity [19]: 29; Activity [20]: 28; Activity [21]: 29; Tmax [22]: 1 h; Activity [23]: 145; Activity [24]: 28
